According to ChEMBL document CHEMBL4411269, “Required Immunoproteasome Subunit Inhibition Profile for Anti-Inflammatory Efficacy and Clinical Candidate KZR-616 ((2 S,3 R)- N-(( S)-3-(Cyclopent-1-en-1-yl)-1-(( R)-2-methyloxiran-2-yl)-1-oxopropan-2-yl)-3-hydroxy-3-(4-methoxyphenyl)-2-(( S)-2-(2-morpholinoacetamido)propanamido)propenamide)” (J Med Chem, 2018):
Values after ≈ are worked out from the molar mass of the structure shown. Active and inactive are the calls of the source. The rule behind the calls is not given here.

Assays:
[1] = Solubility of the compound in phosphate buffer at pH 7.2 at 10 mg/ml after 24 hrs by HPLC-UV method; type: physicochemical
How it was run: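 Compound shaken at a target 10 mg/mL in 50 mM potassium phosphate buffer for 24 h at 25 °C, then centrifuged at 15 000 rpm for 15 min. Supernatant diluted 100-fold in DMSO and quantified by HPLC-UV (220/254/280 nm) against a three-level DMSO standard curve, in duplicate.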

[2] = target: T1, Proteasome Macropain subunit MB1 (Homo sapiens, UniProt P28074); assay: Inhibition of 20S proteosome beta 5 in human MOLT4 cells by ELISA; type: cell-based
T1 sequence (P28074 whole entry): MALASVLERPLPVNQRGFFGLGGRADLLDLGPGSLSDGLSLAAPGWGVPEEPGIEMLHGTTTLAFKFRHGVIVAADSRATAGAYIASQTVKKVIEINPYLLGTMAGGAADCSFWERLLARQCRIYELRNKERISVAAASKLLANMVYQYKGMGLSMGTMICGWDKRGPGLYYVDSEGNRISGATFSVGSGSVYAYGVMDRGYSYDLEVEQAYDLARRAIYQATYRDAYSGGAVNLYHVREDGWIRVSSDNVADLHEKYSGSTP

[3] = target: T2, Proteasome subunit beta type-9 (Homo sapiens, UniProt P28065); assay: Inhibition of LMP2 in human MOLT4 cells by ELISA; type: cell-based
T2 sequence (P28065 whole entry): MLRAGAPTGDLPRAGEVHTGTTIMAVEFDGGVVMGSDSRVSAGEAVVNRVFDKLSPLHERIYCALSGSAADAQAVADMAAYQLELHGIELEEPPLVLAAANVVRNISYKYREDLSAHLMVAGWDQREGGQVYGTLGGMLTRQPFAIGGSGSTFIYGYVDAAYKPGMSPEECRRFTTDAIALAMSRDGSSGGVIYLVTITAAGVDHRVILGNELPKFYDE

[4] = target: T3, Proteasome subunit beta type-10 (Homo sapiens, UniProt P40306); assay: Inhibition of MECL1 in human MOLT4 cells by ELISA; type: cell-based
T3 sequence (P40306 whole entry): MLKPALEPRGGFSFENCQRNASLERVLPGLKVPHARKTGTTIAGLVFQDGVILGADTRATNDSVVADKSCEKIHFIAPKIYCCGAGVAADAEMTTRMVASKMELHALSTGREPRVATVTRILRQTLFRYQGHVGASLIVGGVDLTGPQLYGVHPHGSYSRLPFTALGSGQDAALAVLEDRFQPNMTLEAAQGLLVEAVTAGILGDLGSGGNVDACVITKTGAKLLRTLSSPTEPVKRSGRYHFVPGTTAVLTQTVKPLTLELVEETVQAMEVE

[5] = target: T4, Proteasome subunit beta type-8 (Mus musculus, UniProt P28063); assay: Inhibition of LMP7 in mouse A20 cells by ELISA; type: cell-based
T4 sequence (P28063 whole entry): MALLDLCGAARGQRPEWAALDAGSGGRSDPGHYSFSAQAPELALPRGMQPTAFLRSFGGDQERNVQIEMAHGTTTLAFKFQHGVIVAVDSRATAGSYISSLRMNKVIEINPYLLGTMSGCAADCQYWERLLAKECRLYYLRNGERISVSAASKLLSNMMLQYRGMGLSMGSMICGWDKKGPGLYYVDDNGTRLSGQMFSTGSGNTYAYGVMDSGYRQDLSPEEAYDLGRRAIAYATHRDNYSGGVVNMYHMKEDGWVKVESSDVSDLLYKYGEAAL
How it was run: (§1)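 Mouse A20 B-cell lymphoma cell lysate (1 mg/mL, hypotonic 20 mM Tris pH 8, 5 mM EDTA) treated with serially diluted compound for 1 h at 25 °C. Then 5 μM biotinylated active-site probe for 2 h at 25 °C, guanidine denaturation and streptavidin bead capture. Subunit-specific antibody and HRP chemiluminescence, signal normalized to protein, IC50 from percent activity versus DMSO controls.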

[6] = target: T5, Proteasome subunit beta type-5 (Mus musculus, UniProt O55234); assay: Inhibition of 20S proteosome beta 5 in mouse A20 cells by ELISA; type: cell-based
T5 sequence (O55234 whole entry): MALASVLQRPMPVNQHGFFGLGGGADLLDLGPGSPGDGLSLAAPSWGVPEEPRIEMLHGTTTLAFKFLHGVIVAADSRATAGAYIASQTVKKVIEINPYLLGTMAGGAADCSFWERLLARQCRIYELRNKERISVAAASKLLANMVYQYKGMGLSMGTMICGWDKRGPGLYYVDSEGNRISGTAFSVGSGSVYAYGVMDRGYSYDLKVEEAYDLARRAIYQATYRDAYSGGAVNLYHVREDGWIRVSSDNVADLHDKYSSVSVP

[7] = target: T6, Proteasome subunit beta type-9 (Mus musculus, UniProt P28076); assay: Inhibition of LMP2 in mouse A20 cells by ELISA; type: cell-based; how it was run: as §1
T6 sequence (P28076 whole entry): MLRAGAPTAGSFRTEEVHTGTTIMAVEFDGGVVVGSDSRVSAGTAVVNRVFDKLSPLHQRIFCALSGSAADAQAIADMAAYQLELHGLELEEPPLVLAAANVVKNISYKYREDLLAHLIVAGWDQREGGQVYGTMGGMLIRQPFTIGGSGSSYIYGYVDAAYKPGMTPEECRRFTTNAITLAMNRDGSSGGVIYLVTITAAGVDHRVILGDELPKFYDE

[8] = target: T7, Proteasome subunit beta type-10 (Mus musculus, UniProt O35955); assay: Inhibition of MECL1 in mouse A20 cells by ELISA; type: cell-based; how it was run: as §1
T7 sequence (O35955 whole entry): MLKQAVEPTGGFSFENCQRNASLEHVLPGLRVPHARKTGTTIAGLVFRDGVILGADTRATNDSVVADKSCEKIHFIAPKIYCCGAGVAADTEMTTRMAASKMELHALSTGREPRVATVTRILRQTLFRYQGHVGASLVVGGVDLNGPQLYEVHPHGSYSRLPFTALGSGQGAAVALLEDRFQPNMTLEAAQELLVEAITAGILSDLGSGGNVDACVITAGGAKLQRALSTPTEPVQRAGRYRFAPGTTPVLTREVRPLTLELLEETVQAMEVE

PBMC = assay: Antiinflammatory activity in human PBMC assessed as reduction in LPS-stimulated TNF-alpha expression at 250 nM preincubated for 1 hr followed by LPS stimulation measured after 24 hrs by ELISA; type: functional, cell-based
How it was run: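 Cryopreserved healthy-donor PBMC in RPMI 1640 with 5% heat-inactivated FBS, 250 000 cells/well. Compound (0.1% DMSO final) for 1 h at 37 °C, 5% CO2, then 4 washes with medium. Stimulated with 1 μg/mL LPS for 24 h; supernatant TNFα, IL-6 and IL-12/23p40 by electrochemiluminescent immunoassay. Mean level relative to DMSO controls, n = 6.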

solubility at 24 h [1]	IC50 [2]	IC50 [3]	IC50 [4]	IC50 [5]	IC50 [6]	IC50 [7]	IC50 [8]	Structure (SMILES)	Activity (PBMC)
491 µg/mL (≈ 862 µM)	2670 nM	1850 nM	> 25000 nM	374 nM	2650 nM	3960 nM		COc1ccc(C[C@H](NC(=O)[C@@H](C)NC(=O)[C@H]2CC[C@H](O)CC2)C(=O)N[C@@H](CC2=CCCC2)C(=O)[C@@]2(C)CO2)cc1	
7 µg/mL (≈ 11.1 µM)	486 nM	> 25000 nM	71 nM	1920 nM	378 nM	> 25000 nM	305 nM	Cc1ccc(CC[C@H](NC(=O)[C@H](Cc2ccccc2)NC(=O)[C@H](CC(C)C)NC(=O)CN2CCCCCC2)C(=O)[C@@]2(C)CO2)cc1	inactive
7070 µg/mL (≈ 12100 µM)	688 nM	131 nM	623 nM	57 nM	483 nM	179 nM	522 nM	COc1ccc([C@@H](O)[C@H](NC(=O)[C@H](C)NC(=O)CN2CCOCC2)C(=O)N[C@@H](CC2=CCCC2)C(=O)[C@@]2(C)CO2)cc1 [ZETOMIPZOMIB]	Active
